Measured values collected from several papers.
Compare with care: the assays were run in different laboratories.
MDH2: Malate dehydrogenase, mitochondrial (MDH2, Sus scrofa, UniProt P00346)
AKT1: RAC-alpha serine/threonine-protein kinase (AKT1, Homo sapiens, UniProt P31749)

Structure (SMILES)	target	read-out	mode	technique	setting	endpoint	result
COc1c(Br)cccc1C(=O)Nc1ccc(Sc2nc3ccccc3s2)c(Cl)c1	MDH2	enzyme activity	inhibitor	–	–	IC50	> 62.5 µM
Cc1ncsc1-c1ccc(CNC(=O)[C@@H]2C[C@@H](O)CN2C(=O)[C@@H](NC(=O)CCCCCCCCCC(=O)N2CCN(CC[C@H](NC(=O)C3(N)CCN(c4ncnc5[nH]ccc45)CC3)c3ccc(Cl)cc3)CC2)C(C)(C)C)cc1	AKT1	binding	–	competition with immobilised ligand	–	Kd	0.01 µM
[O-][n+]1cccc(CCOc2ccc(Cl)c3ccccc23)c1	G-protein coupled receptor 84 (Gpr84, Mus musculus, UniProt Q8CIM5)	cAMP	agonist	–	–	EC50	11 nM
CNC(=O)c1cc2c(Oc3ccc(NC(=O)C4(C(=O)Nc5ccc(F)cc5)CC4)cc3)ccnc2cc1OC	Ephrin type-A receptor 2 (EPHA2, Homo sapiens, UniProt P29317)	enzyme activity	inhibitor	radiometric	–	IC50	0.054 µM
O=S(=O)(Nc1ccc(-c2nc3cc(NS(=O)(=O)c4cccc5ccccc45)ccc3o2)cc1)c1cccc2ccccc12	MDH2	enzyme activity	inhibitor	–	–	IC50	> 62.5 µM
Cc1cc2nc3c(=O)[nH]c(=O)nc-3n(C[C@H](O)[C@H](O)[C@H](O)COP(=O)(O)OP(=O)(O)OC[C@H]3O[C@@H](n4cnc5c(N)ncnc54)[C@H](O)[C@@H]3O)c2cc1C	Protein argonaute-2 (AGO2, Homo sapiens, UniProt Q9UKV8)	binding	–	–	lysate	Kd	0.021 µM
CC(O)CN1CCC(CC[S+]([O-])C(c2ccc(F)cc2)c2ccc(F)cc2)CC1 (stereo not drawn)	Transporter (Slc6a2, Rattus norvegicus, UniProt Q63380)	ligand displacement	–	radioligand	–	Ki	> 100 µM
O=C(/C=C/c1ccc(-n2ccnc2)cc1)N1CCN(C(=O)c2ccco2)CC1	Protein ENL, YEATS (MLLT1, Homo sapiens, UniProt Q03111)	binding	–	BLI	–	Kd	14 µM
CC(C)C[C@H](NC(=O)[C@H](CCCNC(=N)N)NC(=O)[C@H](C)N)C(=O)N[C@@H](Cc1ccc(O)cc1)C(=O)N[C@@H](Cc1ccc(O)cc1)C(=O)N[C@@H](Cc1ccccc1)C(=O)N[C@@H](Cc1c[nH]c2ccccc12)C(=O)N[C@@H](CC(=O)O)C(=O)N[C@H](C(=O)O)[C@@H](C)O	DNA dC->dU-editing enzyme APOBEC-3G (APOBEC3G, Homo sapiens, UniProt Q9HC16)	enzyme activity	inhibitor	–	–	Ki	~7.8 µM
CCCN1CCN(c2ccc(-c3cncc(Cl)c3N3CCC4(CCNC4=O)CC3)cc2)CC1	Serine/threonine-protein kinase D2 (PRKD2, Homo sapiens, UniProt Q9BZL6)	cell-free assay	–	–	lysate	Kd	20 µM
CC(C)(C)n1nc(-c2ccc3nc(OC4CC4)ccc3c2)c(C(N)=O)c1N	AKT1	cell-free assay	–	–	–	IC50	> 10 µM
CO[C@@H]1O[C@@H](C)[C@@H](O)[C@@H](O)[C@@H]1O	fleA (Aspergillus fumigatus, UniProt Q4WW81)	binding	–	ITC	–	Kd	76.4 µM
CC(=O)N[C@@H](CCCNC(=N)N)C(=O)NCC(=O)NCC(=O)N1CCC[C@H]1B(O)O	Dipeptidyl peptidase 4 (DPP4, Homo sapiens, UniProt P27487)	enzyme activity	inhibitor	fluorescence	–	Ki	0.322 µM
O=C(Nc1ccc(Sc2nc3ccccc3s2)c(Cl)c1)c1cccc(Br)c1O	MDH2	enzyme activity	inhibitor	–	–	IC50	> 62.5 µM
Cc1cnc(-c2ccc(-c3ccc(NC(=O)Nc4c(F)cc(F)cc4F)cc3F)c3c2C(=O)NC3)[nH]1	Proto-oncogene tyrosine-protein kinase Src (SRC, Homo sapiens, UniProt P12931)	binding	–	competition with immobilised ligand	–	Kd	0.11 µM
